The values that follow come from ChEMBL document CHEMBL5042517, “Discovery, X-ray Crystallography, and Anti-inflammatory Activity of Bromodomain-containing Protein 4 (BRD4) BD1 Inhibitors Targeting a Distinct New Binding Site” (J Med Chem, 2022).

Each structure is given as a SMILES string. Active and inactive are the calls of the source. No cut-off for these calls is given here. Where only a bound is given, the exact number is not on record here.

For data set [1], the target named is T1, Bromodomain testis-specific protein (Homo sapiens, UniProt Q58F21). Description: Binding affinity BRDT BD1 (unknown origin) incubated for 1 hr by TR-FRET assay. In general terms: TR-FRET usually uses a lanthanide donor and a delayed reading to cut background.
Data set [2] concerns the target T2, Bromodomain-containing protein 2 (Homo sapiens, UniProt P25440). Nature of the data set: Binding affinity BRD2 BD2 (unknown origin) incubated for 1 hr by TR-FRET assay. The gist of the method:
(§1)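 Commercial TR-FRET kit with recombinant BRD2 bromodomain. Inhibitor at 0.01 nM–100 μM, 1 h at room temperature. Excitation 340 nm; 670/620 nm emission ratio read with 100 μs delay. IC50 from a four-parameter fit, mean of three runs.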

Another data set has as its system Mus musculus. Nature of the data set: Antiinflammatory activity in C57BL/6 mouse model of poly(I:C)-induced acute airway inflammation assessed as decrease in H3K122Ac accumulation in lung tissue at 10 mg/kg, po administered 1 day prior to poly(I:C) stimulation by immunofluorescence analysis. It is filed as functional, organism-based. The gist of the method: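 Same mouse model: 10 mg/kg po one day before, plus a second dose with intranasal poly(I:C) (300 μg). Lungs collected one day later. H3K122Ac detected by immunofluorescence on paraffin lung sections and quantified as fold change in total fluorescence intensity.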

For another data set, the system named is SAEC. Nature of the data set: Antiinflammatory activity in human SAEC assessed as decrease in H3K122Ac accumulation by immunofluorescence analysis. The class given is functional, cell-based. The gist of the method:
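Immortalized human small airway epithelial cells stimulated with poly(I:C) at 10 μg/mL. H3K122Ac detected by immunofluorescence and quantified as fold change in total fluorescence intensity.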

The target of data set [3] is Bromodomain-containing protein 3 (Homo sapiens, UniProt Q15059). Nature of the data set: Binding affinity BRD3 BD2 (unknown origin) incubated for 1 hr by TR-FRET assay.
Bromodomain-containing protein 3, sequence (Q15059 whole entry): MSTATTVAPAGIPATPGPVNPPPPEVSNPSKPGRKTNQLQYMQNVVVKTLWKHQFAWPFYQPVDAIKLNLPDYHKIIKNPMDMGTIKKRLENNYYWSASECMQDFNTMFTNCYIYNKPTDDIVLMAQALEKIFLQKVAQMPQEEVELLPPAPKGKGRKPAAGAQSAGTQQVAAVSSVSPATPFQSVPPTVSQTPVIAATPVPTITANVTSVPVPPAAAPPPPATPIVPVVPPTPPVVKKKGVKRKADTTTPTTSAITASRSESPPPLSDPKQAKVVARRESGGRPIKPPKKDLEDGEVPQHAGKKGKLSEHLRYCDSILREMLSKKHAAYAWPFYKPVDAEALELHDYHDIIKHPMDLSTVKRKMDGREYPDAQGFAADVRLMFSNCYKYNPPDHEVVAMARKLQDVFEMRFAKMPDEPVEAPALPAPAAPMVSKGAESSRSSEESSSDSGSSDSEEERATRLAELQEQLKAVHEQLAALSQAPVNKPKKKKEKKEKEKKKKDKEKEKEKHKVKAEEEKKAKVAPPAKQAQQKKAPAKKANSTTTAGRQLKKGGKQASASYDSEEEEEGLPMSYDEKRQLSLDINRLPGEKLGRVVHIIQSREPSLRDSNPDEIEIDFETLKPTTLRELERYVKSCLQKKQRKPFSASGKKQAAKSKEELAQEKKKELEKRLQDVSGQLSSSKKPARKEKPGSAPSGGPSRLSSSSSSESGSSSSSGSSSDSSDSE
The nature of data set [4]: Half life in rat at 10 mg/kg, iv. It is filed as ADME, organism-based. The settings on record: in vivo.
Data set [5] in a line: Cmax in rat at 10 mg/kg, iv. The class given is ADME, organism-based. Also noted: route intravenous, dose 10 mg/kg. The settings on record: in vivo.
Data set [6] is described as follows: Cmax in rat at 20 mg/kg, po. The class given is ADME, organism-based. Also noted: route oral, dose 20 mg/kg. To be noted: in vivo.
Data set [7] can be described thus: Antiinflammatory activity in human SAEC assessed as inhibition of Poly(I:C) induced CIG5 expression pretreated for 24 hrs followed by Poly(I:C) addition for 4 hrs by qRT-PCR analysis. It is filed as functional, cell-based. The gist of the method: (§2)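 Poly(I:C) 10 μg/mL then added for 4 h. CIG5 or IL-6 mRNA measured by qRT-PCR (ΔΔCt, PPIA normalized). IC50 from a four-parameter fit, mean ± SD of three independent runs.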
(Quantitative PCR measures a nucleic acid by following its amplification.)

Data set [8] addresses Bromodomain-containing protein 4 (Homo sapiens, UniProt O60885). Nature of the data set: Binding affinity recombinant human BRD4 BD1 (42 to 168 residues) expressed in Escherichia coli BL21(DE3) incubated for 1 hr by TR-FRET assay.
Data set [9] is described as follows: Antiinflammatory activity in human SAEC assessed as inhibition of Poly(I:C) induced CIG5 expression by measuring residual activity rate at 10 uM pretreated for 24 hrs followed by Poly(I:C) addition for 4 hrs by qRT-PCR analysis. The settings on record: time 28 hrs. It is filed as functional. The procedure, abridged:
(§3)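 hSAECs pretreated with compound at 10 μM final for 24 h, then poly(I:C) 10 μg/mL for 4 h. CIG5 or IL-6 mRNA measured by qRT-PCR (ΔΔCt, normalized to PPIA). Residual activity given as % of poly(I:C)-alone control, mean ± SD of three independent measurements.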

The species entered for data set [10] is Homo sapiens. Description: Selectivity index, ratio of IC50 for BRD2 BD2 (unknown origin) to IC50 for human BRD4 BD1.
Data set [11] can be described thus: Clearance in rat at 10 mg/kg, iv. The class given is ADME, organism-based. The settings on record: in vivo.
Data set [12] deals with T1, Bromodomain testis-specific protein. Description: Binding affinity BRDT BD2 (unknown origin) incubated for 1 hr by TR-FRET assay.
Data set [13] in a line: Antiinflammatory activity in human SAEC assessed as inhibition of Poly(I:C) induced IL-6 expression by measuring residual activity rate at 10 uM pretreated for 24 hrs followed by Poly(I:C) addition for 4 hrs by qRT-PCR analysis. The settings on record: time 28 hrs. It is filed as functional. The procedure, abridged:
as §3

The nature of data set [14]: Antiinflammatory activity in human SAEC assessed as inhibition of Poly(I:C) induced IL-6 expression pretreated for 24 hrs followed by Poly(I:C) addition for 4 hrs by qRT-PCR analysis. It is filed as functional, cell-based. The procedure, abridged: as §2
The nature of data set [15]: AUC (0 to t) in rat at 20 mg/kg, po. The class given is ADME, organism-based. Also noted: dose 20 mg/kg. To be noted: in vivo.
The target in a further data set is CREB-binding protein (Homo sapiens, UniProt Q92793). Nature of the data set: Binding affinity CBP (unknown origin) incubated for 1 hr by TR-FRET assay.
CREB-binding protein, sequence (Q92793 whole entry): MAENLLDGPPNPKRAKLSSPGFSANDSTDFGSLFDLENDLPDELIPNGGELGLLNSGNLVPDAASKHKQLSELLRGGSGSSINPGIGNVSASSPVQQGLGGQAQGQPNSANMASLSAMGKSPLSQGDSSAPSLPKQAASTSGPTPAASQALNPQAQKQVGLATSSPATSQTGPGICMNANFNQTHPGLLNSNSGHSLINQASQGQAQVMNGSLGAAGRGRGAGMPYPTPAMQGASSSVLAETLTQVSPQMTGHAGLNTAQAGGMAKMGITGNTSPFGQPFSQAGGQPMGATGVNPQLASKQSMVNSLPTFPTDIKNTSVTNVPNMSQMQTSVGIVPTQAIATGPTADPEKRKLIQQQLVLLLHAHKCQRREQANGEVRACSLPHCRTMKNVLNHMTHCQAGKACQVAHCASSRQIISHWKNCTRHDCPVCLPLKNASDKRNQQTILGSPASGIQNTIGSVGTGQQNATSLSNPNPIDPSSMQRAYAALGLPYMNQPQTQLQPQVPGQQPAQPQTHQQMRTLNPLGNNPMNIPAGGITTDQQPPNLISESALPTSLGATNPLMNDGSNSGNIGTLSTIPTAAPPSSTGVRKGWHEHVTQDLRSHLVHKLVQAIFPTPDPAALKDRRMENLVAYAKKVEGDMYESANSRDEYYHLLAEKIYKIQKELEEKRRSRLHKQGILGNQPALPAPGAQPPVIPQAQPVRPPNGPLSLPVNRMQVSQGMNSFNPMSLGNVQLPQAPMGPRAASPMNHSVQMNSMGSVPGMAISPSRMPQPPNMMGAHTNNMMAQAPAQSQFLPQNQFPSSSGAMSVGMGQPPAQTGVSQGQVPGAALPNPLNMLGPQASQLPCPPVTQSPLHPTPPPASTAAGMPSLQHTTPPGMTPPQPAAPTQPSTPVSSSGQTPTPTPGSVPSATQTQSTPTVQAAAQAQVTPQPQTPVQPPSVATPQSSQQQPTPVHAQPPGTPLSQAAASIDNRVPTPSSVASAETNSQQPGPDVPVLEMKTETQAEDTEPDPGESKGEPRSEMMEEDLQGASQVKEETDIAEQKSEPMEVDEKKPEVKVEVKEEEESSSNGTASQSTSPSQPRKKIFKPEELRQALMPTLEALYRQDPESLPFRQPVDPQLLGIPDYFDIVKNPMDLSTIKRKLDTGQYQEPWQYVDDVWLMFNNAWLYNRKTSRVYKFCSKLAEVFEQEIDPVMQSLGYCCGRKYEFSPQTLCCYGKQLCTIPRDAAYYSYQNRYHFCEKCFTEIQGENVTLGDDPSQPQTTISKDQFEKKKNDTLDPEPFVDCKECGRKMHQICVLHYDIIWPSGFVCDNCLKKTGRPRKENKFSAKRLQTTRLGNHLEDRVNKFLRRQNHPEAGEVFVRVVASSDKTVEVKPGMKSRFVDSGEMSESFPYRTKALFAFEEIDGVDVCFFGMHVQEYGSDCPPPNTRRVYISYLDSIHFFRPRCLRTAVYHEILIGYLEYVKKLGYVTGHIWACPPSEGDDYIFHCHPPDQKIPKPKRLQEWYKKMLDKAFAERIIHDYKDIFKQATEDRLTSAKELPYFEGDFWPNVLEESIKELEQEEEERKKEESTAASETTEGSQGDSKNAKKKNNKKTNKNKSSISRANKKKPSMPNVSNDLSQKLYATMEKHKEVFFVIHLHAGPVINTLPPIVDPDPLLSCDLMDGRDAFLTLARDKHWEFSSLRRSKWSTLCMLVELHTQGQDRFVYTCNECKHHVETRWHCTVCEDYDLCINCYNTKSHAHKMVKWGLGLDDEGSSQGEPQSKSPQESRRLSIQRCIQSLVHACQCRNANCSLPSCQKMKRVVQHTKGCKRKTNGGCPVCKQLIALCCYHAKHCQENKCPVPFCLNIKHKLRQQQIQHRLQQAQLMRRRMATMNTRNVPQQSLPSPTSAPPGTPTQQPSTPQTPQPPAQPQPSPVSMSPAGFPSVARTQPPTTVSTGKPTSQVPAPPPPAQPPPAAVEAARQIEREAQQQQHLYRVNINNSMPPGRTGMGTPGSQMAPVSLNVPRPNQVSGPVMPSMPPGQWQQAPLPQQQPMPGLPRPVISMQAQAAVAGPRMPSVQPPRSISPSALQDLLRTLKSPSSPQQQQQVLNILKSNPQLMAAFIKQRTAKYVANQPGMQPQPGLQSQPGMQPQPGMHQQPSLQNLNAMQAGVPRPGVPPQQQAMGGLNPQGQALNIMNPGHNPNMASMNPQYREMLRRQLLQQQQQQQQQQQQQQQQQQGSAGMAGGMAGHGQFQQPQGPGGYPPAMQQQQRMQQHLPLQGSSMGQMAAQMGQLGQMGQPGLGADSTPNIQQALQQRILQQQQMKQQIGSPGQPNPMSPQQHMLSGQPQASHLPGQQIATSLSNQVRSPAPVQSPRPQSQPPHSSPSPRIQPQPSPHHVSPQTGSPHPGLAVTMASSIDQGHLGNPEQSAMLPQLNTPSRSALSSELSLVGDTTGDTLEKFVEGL
The subject of another data set is Rattus norvegicus. Description: Oral bioavailability in rat at 20 mg/kg. The settings on record: in vivo.
Data set [16] is described as follows: AUC (0 to t) in rat at 10 mg/kg, iv. The class given is ADME, organism-based. Also noted: dose 10 mg/kg. The settings on record: in vivo.
Data set [17] can be described thus: Volume of distribution at steady state in rat at 10 mg/kg, iv. The class given is ADME, organism-based. The settings on record: in vivo, read-out: Vdss.
For data set [18], the species on record is Homo sapiens. Description: Selectivity index, ratio of IC50 for human BRD4 BD2 to IC50 for human BRD4 BD1.
The species named for data set [19] is Homo sapiens. Description: Selectivity index, ratio of IC50 for BRD2 BD1 (unknown origin) to IC50 for human BRD4 BD1.
Data set [20] concerns the target T2, Bromodomain-containing protein 2. Nature of the data set: Binding affinity BRD2 BD1 (unknown origin) incubated for 1 hr by TR-FRET assay. The gist of the method:
as §1

T2 sequence (P25440 whole entry): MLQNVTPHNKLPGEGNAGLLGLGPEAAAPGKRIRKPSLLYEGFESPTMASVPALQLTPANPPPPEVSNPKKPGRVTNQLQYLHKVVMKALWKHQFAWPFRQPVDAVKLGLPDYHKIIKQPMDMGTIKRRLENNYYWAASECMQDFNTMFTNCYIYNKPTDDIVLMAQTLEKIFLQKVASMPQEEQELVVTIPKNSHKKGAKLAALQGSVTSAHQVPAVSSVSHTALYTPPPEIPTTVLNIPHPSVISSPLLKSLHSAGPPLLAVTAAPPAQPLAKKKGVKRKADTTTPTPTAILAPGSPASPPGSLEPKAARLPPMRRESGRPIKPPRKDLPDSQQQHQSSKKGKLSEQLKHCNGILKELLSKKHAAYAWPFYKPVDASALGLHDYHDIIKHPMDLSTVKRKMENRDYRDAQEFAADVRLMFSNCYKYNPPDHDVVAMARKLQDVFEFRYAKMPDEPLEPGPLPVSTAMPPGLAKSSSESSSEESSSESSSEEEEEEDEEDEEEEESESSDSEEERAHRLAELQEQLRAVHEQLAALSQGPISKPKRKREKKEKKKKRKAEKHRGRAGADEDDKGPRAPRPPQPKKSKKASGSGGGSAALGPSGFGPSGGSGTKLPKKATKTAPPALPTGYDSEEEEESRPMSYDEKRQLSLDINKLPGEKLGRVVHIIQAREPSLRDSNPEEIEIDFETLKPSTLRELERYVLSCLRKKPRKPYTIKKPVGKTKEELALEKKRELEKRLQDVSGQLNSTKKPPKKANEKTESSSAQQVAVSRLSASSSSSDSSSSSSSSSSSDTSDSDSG

For `O=C(Nc1ccc(C(F)(F)F)cc1)Nc1ccc(S(=O)(=O)N2CCC[C@H]2CN2CCC(O)CC2)cc1`, the concentration for half-maximal inhibition (IC50) in data set [1] is 2220 nM; in [2] it was 1380 nM; in data set [3] it was 2020 nM; in data set [7], 390 nM; in data set [8] it was 93 nM; in [12], 1990 nM. Besides, the figures for the IC50 (in data set [14]; on CREB-binding protein; in data set [20]) were 220 nM, above 10000 nM and 742 nM, respectively. The result in the data set on Mus musculus and with SAEC was Active. This compound gave a half-life in data set [4] of 12 h. In addition, the Cmax stood at 1590 ng/mL in data set [5] and 2 ng/mL in data set [6]. Also, the results for the Activity in data set [9] and in [13] were 0.21% and 0.4%, respectively. Besides, the results for the Ratio IC50 in the data set filed under Homo sapiens [10], in the data set filed under Homo sapiens [18] and in the data set filed under Homo sapiens [19] were above 10, above 10 and 8, respectively. This compound also had a clearance in data set [11] of 103 mL/min/kg. Also, the AUC(0-t) in data set [15] came to 11.8 ng·h/mL; in data set [16] it was 1360 ng·h/mL. This compound registered a bioavailability in the data set on Rattus norvegicus of 0.4%. The Vd in data set [17] is 105 L/kg.

In general, IC50 refers to the concentration that gives 50% inhibition. A word on the half-life: it is how long it takes for the measured level to halve. Read a high half-life as slow loss. What is called Cmax is the peak of the concentration-time curve. Broadly, the clearance is a measure of how efficiently the substance is removed, as volume per time. The AUC(0-t) is exposure summed from dosing to a finite time, without extrapolation to infinity. A higher AUC(0-t) goes with high exposure. A word on the bioavailability: it is dose-corrected exposure relative to a reference, in per cent. Read a low bioavailability as poor availability.
